Converted amounts (≈) assume the structure as drawn.
Tests used:
[1] = Inhibition of bacterial OXA-1 using nitrocefin as substrate preincubated for 15 mins followed by susbtrate addition and measured after 10 mins by spectrophotometric method; set-up: species or system Bacteria
[2] = Inhibition of bacterial VIM-2 using nitrocefin as substrate preincubated for 15 mins followed by susbtrate addition and measured after 10 mins by spectrophotometric method; set-up: species or system Bacteria
In short: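 Purified β-lactamase inhibition. IC50 values are the average of duplicates unless otherwise indicated.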

[3] = Inhibition of bacterial CMY-2 using nitrocefin as substrate preincubated for 15 mins followed by susbtrate addition and measured after 10 mins by spectrophotometric method; set-up: species or system Bacteria
[4] = Inhibition of bacterial IMP-1 using nitrocefin as substrate preincubated for 15 mins followed by susbtrate addition and measured after 10 mins by spectrophotometric method; set-up: species or system Bacteria
[5] = Inhibition of bacterial OXA-48 using nitrocefin as substrate preincubated for 15 mins followed by susbtrate addition and measured after 10 mins by spectrophotometric method; set-up: species or system Bacteria
[6] = Inhibition of bacterial KPC-2 using imipenem as substrate preincubated for 15 mins followed by susbtrate addition and measured after 10 mins by spectrophotometric method; set-up: species or system Bacteria
[7] = Inhibition of bacterial CTX-M-15 using cefotaxime as substrate preincubated for 15 mins followed by susbtrate addition and measured after 10 mins by spectrophotometric method; set-up: species or system Bacteria
[8] = Inhibition of bacterial NDM-1 using cefepime as substrate preincubated for 15 mins followed by susbtrate addition and measured after 10 mins by spectrophotometric method; set-up: species or system Bacteria
[9] = test system: Klebsiella pneumoniae; experiment: Inhibition of VIM-27/CTX-M-15/SHV-11/OXA-1 in Klebsiella pneumoniae CDC-0040 assessed as piperacillin antibacterial activity at 16 ug/ml after 16 to 20 hrs by CLSI-based microbroth dilution method
[10] = test system: Klebsiella pneumoniae; experiment: Inhibition of OXA-232/OXA-9/TEM-1A/CTX-M-15/OXA-1 in Klebsiella pneumoniae CDC-0066 assessed as meropenem antibacterial activity at 4 ug/ml after 16 to 20 hrs by CLSI-based microbroth dilution method (reference value: […] ug/ml)
[11] = test system: Pseudomonas aeruginosa; experiment: Inhibition of KPC-2/PDC-42 in Pseudomonas aeruginosa CDC-0356 assessed as meropenem antibacterial activity at 4 ug/ml after 16 to 20 hrs by CLSI-based microbroth dilution method (reference value: […] ug/ml)
[12] = test system: Escherichia coli; experiment: Inhibition of NDM-1/CMY-6/OXA-1 in Escherichia coli CDC-0055 assessed as meropenem antibacterial activity at 4 ug/ml after 16 to 20 hrs by CLSI-based microbroth dilution method (reference value: […] ug/ml)
[13] = test system: Escherichia coli; experiment: Inhibition of NDM-1/CMY-6/OXA-1 in Escherichia coli CDC-0055 assessed as cefepime antibacterial activity at 8 ug/ml after 16 to 20 hrs by CLSI-based microbroth dilution method
In short: (§1)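 MDR β-lactamase-producing Gram-negative clinical isolates. […] MIC was reported as the inhibitor concentration that restores the partner's antibacterial activity.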

[14] = test system: Klebsiella pneumoniae; experiment: Inhibition of VIM-27/CTX-M-15/SHV-11/OXA-1 in Klebsiella pneumoniae CDC-0040 assessed as meropenem antibacterial activity at 4 ug/ml after 16 to 20 hrs by CLSI-based microbroth dilution method
[15] = test system: Klebsiella pneumoniae ATCC BAA-1705; experiment: Inhibition of KPC-2 in Klebsiella pneumoniae ATCC BAA 1705 assessed as piperacillin antibacterial activity at 16 ug/ml after 16 to 20 hrs by CLSI-based microbroth dilution method (Rvb > […] ug/ml)
[16] = test system: Klebsiella pneumoniae; experiment: Inhibition of KPC-2/SHV12/TEM-1 in Klebsiella pneumoniae CDC-0361 assessed as cefepime antibacterial activity at 8 ug/ml after 16 to 20 hrs by CLSI-based microbroth dilution method (reference value: […] ug/ml)
[17] = test system: Pseudomonas aeruginosa; experiment: Inhibition of KPC-2/PDC-42 in Pseudomonas aeruginosa CDC-0356 assessed as cefepime antibacterial activity at 8 ug/ml after 16 to 20 hrs by CLSI-based microbroth dilution method (Rvb > […] ug/ml)
[18] = Inhibition of bacterial SHV-5 using cefotaxime as substrate preincubated for 15 mins followed by susbtrate addition and measured after 10 mins by spectrophotometric method; set-up: species or system Bacteria
[19] = test system: Klebsiella pneumoniae; experiment: Inhibition of OXA-232/OXA-9/TEM-1A/CTX-M-15/OXA-1 in Klebsiella pneumoniae CDC-0066 assessed as cefepime antibacterial activity at 8 ug/ml after 16 to 20 hrs by CLSI-based microbroth dilution method (Rvb > […] ug/ml)
[20] = test system: Escherichia coli; experiment: Inhibition of NDM in Escherichia coli CDC-0452 assessed as piperacillin antibacterial activity at 16 ug/ml after 16 to 20 hrs by CLSI-based microbroth dilution method (Rvb > […] ug/ml)
[21] = test system: Pseudomonas aeruginosa; experiment: Inhibition of VIM in Pseudomonas aeruginosa CDC-0457 assessed as cefepime antibacterial activity at 8 ug/ml after 16 to 20 hrs by CLSI-based microbroth dilution method
[22] = test system: Pseudomonas aeruginosa; experiment: Inhibition of VIM in Pseudomonas aeruginosa CDC-0457 assessed as meropenem antibacterial activity at 4 ug/ml after 16 to 20 hrs by CLSI-based microbroth dilution method
[23] = test system: Klebsiella pneumoniae; experiment: Inhibition of KPC-2/SHV12/TEM-1 in Klebsiella pneumoniae CDC-0361 assessed as meropenem antibacterial activity at 4 ug/ml after 16 to 20 hrs by CLSI-based microbroth dilution method (reference value: […] ug/ml)
[24] = test system: Pseudomonas aeruginosa; experiment: Inhibition of KPC-2/PDC-42 in Pseudomonas aeruginosa CDC-0356 assessed as piperacillin antibacterial activity at 16 ug/ml after 16 to 20 hrs by CLSI-based microbroth dilution method (Rvb > […] ug/ml)
[25] = test system: Klebsiella pneumoniae; experiment: Inhibition of VIM-27/CTX-M-15/SHV-11/OXA-1 in Klebsiella pneumoniae CDC-0040 assessed as cefepime antibacterial activity at 8 ug/ml after 16 to 20 hrs by CLSI-based microbroth dilution method
[26] = test system: Pseudomonas aeruginosa; experiment: Inhibition of VIM in Pseudomonas aeruginosa CDC-0457 assessed as piperacillin antibacterial activity at 16 ug/ml after 16 to 20 hrs by CLSI-based microbroth dilution method
[27] = test system: Escherichia coli; experiment: Inhibition of NDM in Escherichia coli CDC-0452 assessed as meropenem antibacterial activity at 4 ug/ml after 16 to 20 hrs by CLSI-based microbroth dilution method (reference value: […] ug/ml)
[28] = Inhibition of bacterial AmpC using nitrocefin as substrate preincubated for 15 mins followed by susbtrate addition and measured after 10 mins by spectrophotometric method; set-up: species or system Bacteria
[29] = test system: Escherichia coli; experiment: Inhibition of NDM in Escherichia coli CDC-0452 assessed as cefepime antibacterial activity after 16 to 20 hrs by CLSI-based microbroth dilution method (reference value: […] ug/ml)
[30] = test system: Klebsiella pneumoniae ATCC BAA-1705; experiment: Inhibition of KPC-2 in Klebsiella pneumoniae ATCC BAA 1705 assessed as meropenem antibacterial activity at 4 ug/ml after 16 to 20 hrs by CLSI-based microbroth dilution method (reference value: […] ug/ml)
[31] = test system: Klebsiella pneumoniae; experiment: Inhibition of OXA-232/OXA-9/TEM-1A/CTX-M-15/OXA-1 in Klebsiella pneumoniae CDC-0066 assessed as piperacillin antibacterial activity at 16 ug/ml after 16 to 20 hrs by CLSI-based microbroth dilution method (Rvb > […] ug/ml)
[32] = test system: Escherichia coli; experiment: Inhibition of NDM-1/CMY-6/OXA-1 in Escherichia coli CDC-0055 assessed as piperacillin antibacterial activity at 16 ug/ml after 16 to 20 hrs by CLSI-based microbroth dilution method; in short: as §1
[33] = test system: Klebsiella pneumoniae; experiment: Inhibition of KPC-2/SHV12/TEM-1 in Klebsiella pneumoniae CDC-0361 assessed as piperacillin antibacterial activity at 16 ug/ml after 16 to 20 hrs by CLSI-based microbroth dilution method (Rvb > […] ug/ml)

O=C(O)[C@H]1/C(=C/CO)O[C@@H]2CC(=O)N21 [CLAVULANIC ACID]
IC50 [1]: 120 nM
IC50 [2]: > 100000 nM
IC50 [3]: > 100000 nM
IC50 [4]: > 100000 nM
IC50 [5]: 30000 nM
IC50 [6]: 1800 nM
IC50 [7]: 40 nM
IC50 [8]: > 100000 nM

O=C(O)C[C@@H]1CC[C@H](NC(=O)Cc2cccs2)B(O)O1 [VABORBACTAM]
IC50 [1]: 7900 nM
MIC [9]: > 16 µg/mL
MIC [10]: > 16 µg/mL
MIC [11]: 8 µg/mL (≈ 26.9 µM)
MIC [12]: > 16 µg/mL
MIC [13]: > 16 µg/mL
MIC [14]: > 16 µg/mL
MIC [15]: > 16 µg/mL
MIC [16]: > 16 µg/mL
IC50 [2]: > 100000 nM
IC50 [3]: 220 nM
IC50 [4]: > 100000 nM
IC50 [5]: 38800 nM
IC50 [6]: 100 nM
MIC [17]: > 16 µg/mL
IC50 [18]: 440 nM
MIC [19]: > 16 µg/mL
MIC [20]: > 16 µg/mL
MIC [21]: > 16 µg/mL
MIC [22]: > 16 µg/mL
MIC [23]: 0.06 µg/mL (≈ 0.202 µM)
IC50 [7]: 420 nM
MIC [24]: > 16 µg/mL
MIC [25]: > 16 µg/mL
MIC [26]: > 16 µg/mL
MIC [27]: > 16 µg/mL
IC50 [28]: 90 nM
MIC [29]: > 16 µg/mL
MIC [30]: 0.03 µg/mL (≈ 0.101 µM)
IC50 [8]: > 100000 nM
MIC [31]: > 16 µg/mL
MIC [32]: > 16 µg/mL
MIC [33]: > 16 µg/mL

— ChEMBL document CHEMBL4354828, “Discovery of Taniborbactam (VNRX-5133): A Broad-Spectrum Serine- and Metallo-β-lactamase Inhibitor for Carbapenem-Resistant Bacterial Infections” (J Med Chem, 2020)
